Reference: paper PMC8207330 (Leukemia research, 2017)
Several values for one entry are separate records, joined by “and”; a condition that tells them apart may be missing. Equal values may be shown once. Read-outs that look alike come from different tables or passages of the source.

Key:
[1] = tested on: patients with JAK2^V617F-positive myelofibrosis, essential thrombocythemia, or polycythemia vera; format: in vivo
[2] = Pharmacokinetics in patients; format: in vivo, human
[3] = tested on: patients with JAK2^V617F-positive myelofibrosis, essential thrombocythemia, or polycythemia vera; assay: Clinical efficacy; format: in vivo, human
How it was run: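 Multicentre, nonrandomised, open-label phase 1 of the oral test compound given once daily in 28-day cycles. 3 + 3 escalation through 30, 60, 120, 240 and 200 mg. A 120 mg lead-in for 14–28 days was followed by 200 or 300 mg, and 120 mg was used for dose confirmation. Response was scored by IWG clinical-improvement criteria, or European LeukemiaNet criteria for PV/ET, with duration counted in cycles. Analysis was descriptive.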

[4] = cohort 6, 200 mg (Cycle 1b), N = 7
[5] = cohort 7, 120 mg (Cycle 1a), N = 6
[6] = cohort 7, 300 mg (Cycle 1b), N = 5
[7] = cohort L (withdrawn in lead-in phase), 120 mg, N = 1
[8] = cycle 1, cohort 1, 30 mg, N = 3
[9] = cycle 1, cohort 2, 60 mg, N = 3
[10] = cycle 1, cohort 3, 120 mg, N = 10
[11] = cycle 1, cohort 4, 240 mg, N = 3
[12] = cycle 1, cohort 5, 200 mg, N = 3

Cc1cc(Nc2cc(CN3CCOCC3)c3nc(C)c(Cc4ccc(Cl)cc4F)n3n2)n[nH]1 [gandotinib]
DLT: Blood creatinine increased [1, 4]: 3 (42.9) n (%)
DLT: Hyperkalemia [1, 4]: 0 n (%)
DLT: Hyperuricemia [1, 4]: 0 n (%)
DLT: Renal failure acute [1, 4]: 0 n (%)
Patients with DLT [1, 4]: 3 (42.9) n (%)
DLT: Blood creatinine increased [1, 5]: 0 n (%)
DLT: Hyperkalemia [1, 5]: 0 n (%)
DLT: Hyperuricemia [1, 5]: 0 n (%)
DLT: Renal failure acute [1, 5]: 0 n (%)
Patients with DLT [1, 5]: 0 n (%)
DLT: Blood creatinine increased [1, 6]: 1 (20.0) n (%)
DLT: Hyperkalemia [1, 6]: 0 n (%)
DLT: Hyperuricemia [1, 6]: 0 n (%)
DLT: Renal failure acute [1, 6]: 1 (20.0) n (%)
Patients with DLT [1, 6]: 2 (40.0) n (%)
DLT: Blood creatinine increased [1, 7]: 0 n (%)
DLT: Hyperkalemia [1, 7]: 0 n (%)
DLT: Hyperuricemia [1, 7]: 0 n (%)
DLT: Renal failure acute [1, 7]: 0 n (%)
Patients with DLT [1, 7]: 0 n (%)
DLT: Blood creatinine increased ([1]; cycle 1, Total, N = 37): 5 (13.5) n (%)
DLT: Hyperkalemia ([1]; cycle 1, Total, N = 37): 1 (2.7) n (%)
DLT: Hyperuricemia ([1]; cycle 1, Total, N = 37): 2 (5.4) n (%)
DLT: Renal failure acute ([1]; cycle 1, Total, N = 37): 1 (2.7) n (%)
Patients with DLT ([1]; cycle 1, Total, N = 37): 9 (24.3) n (%)
DLT: Blood creatinine increased [1, 8]: 0 n (%)
DLT: Hyperkalemia [1, 8]: 0 n (%)
DLT: Hyperuricemia [1, 8]: 0 n (%)
DLT: Renal failure acute [1, 8]: 0 n (%)
Patients with DLT [1, 8]: 0 n (%)
DLT: Blood creatinine increased [1, 9]: 0 n (%)
DLT: Hyperkalemia [1, 9]: 0 n (%)
DLT: Hyperuricemia [1, 9]: 0 n (%)
DLT: Renal failure acute [1, 9]: 0 n (%)
Patients with DLT [1, 9]: 0 n (%)
DLT: Blood creatinine increased [1, 10]: 0 n (%)
DLT: Hyperkalemia [1, 10]: 0 n (%)
DLT: Hyperuricemia [1, 10]: 0 n (%)
DLT: Renal failure acute [1, 10]: 0 n (%)
Patients with DLT [1, 10]: 0 n (%)
DLT: Blood creatinine increased [1, 11]: 0 n (%)
DLT: Hyperkalemia [1, 11]: 0 n (%)
DLT: Hyperuricemia [1, 11]: 1 (33.3) n (%)
DLT: Renal failure acute [1, 11]: 0 n (%)
Patients with DLT [1, 11]: 1 (33.3) n (%)
DLT: Blood creatinine increased [1, 12]: 1 (33.3) n (%)
DLT: Hyperkalemia [1, 12]: 1 (33.3) n (%)
DLT: Hyperuricemia [1, 12]: 1 (33.3) n (%)
DLT: Renal failure acute [1, 12]: 0 n (%)
Patients with DLT [1, 12]: 3 (100) n (%)
DLTs observed ([1]; first 3 tested doses (30, 60, 120 mg)): No DLTs
treatment discontinuation due to renal failure ([1]; most frequent adverse event resulting in discontinuation): 4 patients
Vd/F ([2]; human, plasma, oral): 682 L
half-life ([2]; human, plasma, oral): ~6 h
apparent clearance (CL/F) ([2]; mean value, CV of 68): 80.7 L/h
time at which maximum plasma concentration (Cmax) was reached ([2]; on average, after single and multiple doses): 4 h
partial response ([3]; ET (1 patient enrolled)): One
duration of clinic-hematologic partial response ([3]; PV patients): 3–16 cycles
JAK2^V617F allele burden reduction of ≥50% at any time ([3]; across all cohorts): 5 of 36
palpable spleen length reduction of ≥ 50% at any time during therapy ([3]; across all cohorts): 20/32 and 20 of 32
no clinic-hematologic response ([3]; of the 6 patients with PV): 3 patients
clinic-hematologic partial response ([3]; of the 6 patients with PV (2 in cohort 6, 1 in cohort 7)): 3 patients
